How the values were obtained:
[1] = target: T1, Amine oxidase [flavin-containing] B (Homo sapiens, UniProt P27338); test: Inhibition of recombinant human monoamine oxidase B expressed in insect microsomes using kynuramine as substrate after 20 mins by fluorescence spectrophotometry; design: species or system Microsome
T1 sequence (P27338 whole entry): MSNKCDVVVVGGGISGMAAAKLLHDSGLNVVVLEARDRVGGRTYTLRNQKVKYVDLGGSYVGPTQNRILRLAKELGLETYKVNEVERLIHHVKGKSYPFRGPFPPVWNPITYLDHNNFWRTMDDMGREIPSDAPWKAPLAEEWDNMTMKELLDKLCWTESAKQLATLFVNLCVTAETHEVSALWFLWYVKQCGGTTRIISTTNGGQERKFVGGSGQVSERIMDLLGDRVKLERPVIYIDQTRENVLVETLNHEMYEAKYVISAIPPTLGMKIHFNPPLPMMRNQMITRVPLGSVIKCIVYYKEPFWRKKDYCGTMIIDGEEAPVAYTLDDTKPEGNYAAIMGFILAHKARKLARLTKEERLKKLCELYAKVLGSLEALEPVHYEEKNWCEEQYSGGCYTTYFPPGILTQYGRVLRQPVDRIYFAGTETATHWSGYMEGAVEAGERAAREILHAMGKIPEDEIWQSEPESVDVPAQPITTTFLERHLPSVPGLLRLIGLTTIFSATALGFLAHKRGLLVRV
Method in brief: (§1)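 Enzyme source: insect-cell microsomes with recombinant human MAO-A or MAO-B at 0.0075 mg protein/mL, with kynuramine as substrate. Six inhibitor concentrations (0–100 µM) spanned at least 3 log units. Incubation was 20 min at 37 °C, then stopped with 2 N NaOH. IC50 came from sigmoidal fits of initial rate versus log inhibitor, in triplicate, mean ± SD.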

[2] = target: T2, Amine oxidase [flavin-containing] A (Homo sapiens, UniProt P21397); test: Inhibition of recombinant human monoamine oxidase A expressed in insect microsomes using kynuramine as substrate after 20 mins by fluorescence spectrophotometry; design: species or system Microsome
T2 sequence (P21397 whole entry): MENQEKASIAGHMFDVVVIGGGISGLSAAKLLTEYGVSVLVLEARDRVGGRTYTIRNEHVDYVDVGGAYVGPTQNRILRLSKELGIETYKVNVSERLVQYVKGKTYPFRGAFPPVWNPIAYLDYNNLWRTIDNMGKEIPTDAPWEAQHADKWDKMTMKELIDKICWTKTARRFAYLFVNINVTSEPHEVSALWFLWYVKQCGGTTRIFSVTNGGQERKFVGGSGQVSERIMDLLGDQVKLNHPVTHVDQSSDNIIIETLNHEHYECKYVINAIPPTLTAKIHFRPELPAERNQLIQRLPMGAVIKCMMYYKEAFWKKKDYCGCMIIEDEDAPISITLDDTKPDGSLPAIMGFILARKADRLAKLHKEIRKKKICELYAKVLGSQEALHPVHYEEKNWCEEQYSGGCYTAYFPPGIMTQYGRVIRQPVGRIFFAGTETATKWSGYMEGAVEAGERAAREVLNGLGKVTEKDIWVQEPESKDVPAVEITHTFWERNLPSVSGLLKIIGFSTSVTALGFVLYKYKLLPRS
Method in brief: as §1, with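 “substrate. Buffer was potassium phosphate 100 mM, pH 7.4, made isotonic with 20.2 mM KCl.” for “substrate.”, “NaOH. 4-Hydroxyquinoline was read by fluorescence ([…] nm as printed) against a 0.047–1.56 µM standard curve.” for “NaOH.”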

[3] = species: Homo sapiens; test: Selectivity index, ratio of IC50 for recombinant human monoamine oxidase A to IC50 for recombinant human monoamine oxidase B
[4] = target: T2, Amine oxidase [flavin-containing] A; test: Competitive inhibition of recombinant human monoamine oxidase A at 0.190 uM preincubated for 15 to 60 mins before kynuramine substrate addition measured after 15 mins; conditions: 0.25 h, 0.19 µM
[5] = target: T1, Amine oxidase [flavin-containing] B; test: Competitive inhibition of recombinant human monoamine oxidase B at 0.064 uM preincubated for 15 to 60 mins before kynuramine substrate addition measured after 15 mins by Lineweaver-Burk plot analysis; conditions: 0.25 h

Row | SMILES | IC50 [1] [nM] | IC50 [2] [nM] | Ratio IC50 [3] | inhibition (INH) [4] | inhibition (INH) [5]
1 | O=c1ccoc2ccc(OCc3ccccc3)cc12 | 53 | 3300 | 62 |  | 
2 | Cc1ccc(COc2ccc3occc(=O)c3c2)cc1 | 6 | 3490 | 582 |  | 
3 | O=c1ccoc2ccc(OCc3cccc(F)c3)cc12 | 13 | 1230 | 95 |  | 
4 | O=c1ccoc2ccc(OCc3ccc(C(F)(F)F)cc3)cc12 | 2 | 879 | 440 |  | 
5 | O=c1ccoc2ccc(OCCc3ccc(Br)cc3)cc12 | 27 | 480 | 18 |  | 
6 | Cc1cccc(COc2ccc3occc(=O)c3c2)c1 | 19 | 1130 | 59 |  | 
7 | O=c1ccoc2ccc(OCc3cccc(Cl)c3)cc12 | 3.6 | 424 | 118 |  | 
8 | O=c1ccoc2ccc(OCCc3ccccc3)cc12 | 21 | 3120 | 149 |  | 
9 | O=c1ccoc2ccc(OCCCc3ccccc3)cc12 | 57 | 1910 | 34 |  | 

Compounds with a lower IC50 [2], results first:

Row | IC50 [1] [nM] | IC50 [2] [nM] | Ratio IC50 [3] | inhibition (INH) [4] | inhibition (INH) [5] | SMILES
10 | 2 | 386 | 193 |  |  | O=c1ccoc2ccc(OCc3cccc(Br)c3)cc12
11 |  | 322 |  |  |  | O=c1ccoc2ccc(OCc3ccc(F)cc3)cc12
12 | 76 | 255 | 3 |  |  | N#Cc1cccc(COc2ccc3occc(=O)c3c2)c1
13 | 22 | 175 | 8 |  |  | N#Cc1ccc(COc2ccc3occc(=O)c3c2)cc1
14 |  | 106 |  |  |  | O=c1ccoc2ccc(OCc3ccc(Cl)cc3)cc12
15 | 3.3 | 95 | 29 | Active | Active | O=c1ccoc2ccc(OCc3ccc(Br)cc3)cc12
